Laboratory results from the RNAGym collection of RNA variant scans (doi:10.1126/science.aae0568).
Fewer inactive variants are shown than the library holds.

B1: tRNA (parent)
chain: GUUCCGUUGGCGUAAUGGUAACGCGUCUCCCUCCUAAGGAGAAGACUGCGGGUUCGAGUCCCGUACGGAACG

Variants of: B1
Assay: yeast fitness relative to wild type (ratio to wild type); higher = fitter; tRNA-Arg(CCU), competitive growth, 37 C, YPD
How it was run: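 For this measurement, the tRNA-Arg(CCU) gene was varied by chemical synthesis at a 3% per-site mutation rate across 69 sites, and each variant was placed at the native genomic locus in Saccharomyces cerevisiae. The pooled strains went through a 24-hour competition in YPD at 37°C in six parallel replicates, with amplicons from start and end populations read by 100-nucleotide paired-end sequencing. Darwinian fitness relative to wild type followed from the change in each genotype's frequency. Genotypes needed ≥ 100 starting reads, and estimates < 0.5 were set to 0.5.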

Row | Variant | yeast fitness
1 | GUUACGUUGGCGUAAUGGUAACGCGUCUCCCUCCUAAGGAGAAGACCGCGGGUUCGAGUCCCGUACGGACCG [C4A U47C A70C] | 0.749
2 | GUUGCGUUGGCGUAGUGGUAACACGUCUCCCUCGUAAGGAGAAGACUGCGGGUUCGAGUCCCGUACUGAACG [C4G A15G G23A C34G G67U] | ≤ 0.5
3 | GUUACGUUGGCGUAAUGGUAACGCGUCACCGUCCUAAGGUGAAGACUGCGGGUUCGAGUCCCGUUCGCAACG [C4A U28A C31G A40U A65U G68C] | ≤ 0.5
4 | GUUACGUUGGCGUAAUGGUAACGCGUCUCCCUCCUAAGGAGAAGACUGCGGGUUCGAGACCCGUACGGAACG [C4A U59A] | 0.664
5 | GUUACGUUGGCGUAAUGGUAACGCGUCUCCCUCCUAAGGAGAAGACUGCGGGUUCGAGCCCCGUACGGAACG [C4A U59C] | 0.944
6 | GUUGCGUUGGCGUAGUGGUAACACGUCUCCCUCGUAAGGAGAAGACUGCGGGUUCGAGUCCCGUACGAAACG [C4G A15G G23A C34G G68A] | ≤ 0.5
7 | GUUGCGUUGGCGUCAUGGUAACGCGUCUCUCUCCUAAGGUGAAGACUGUGGGUUCGAGUCCCGUACGGAACG [C4G A14C C30U A40U C49U] | 0.504
8 | GUUACGUUGGCGUAAUGGUAACGCGUCUCCCGCCUAAGGAGAAGGCUGUGGGUUCGAGUCCCGUACGGAUCG [C4A U32G A45G C49U A70U] | ≤ 0.5
9 | GUUACGUUGGCGUAAUGGUAACGCGUCUCCCUCCUAAGGAGAAGACUGCGGGCUCGAGUCCCGAACGGAACG [C4A U53C U64A] | ≤ 0.5
10 | GUUACGUUGGCGUAAUGGUAACGCGUCUCCCCUCUAAGGAGAAGACUGGGGGUUCGAGUCCCGUACGGAACG [C4A U32C C33U C49G] | ≤ 0.5
11 | GUUACGUUGGCGUAAUGGUAACGCGUCUCCCUCCUAAGGAGAAGACUGCGGGUCCGAGACCCGUACGGAACG [C4A U54C U59A] | 0.542
12 | GUUGCGUUGGCGUCAUGGUAAUGCGUCUCCCUCCUAAGGAGAAGACCGCGGGUUCGAGUCCCGUACGGAACG [C4G A14C C22U U47C] | ≤ 0.5
13 | GUUACGUUGGCGUAAUGGUAACGCGUCUCCCACCUAAGGAGAAGACUGCGGGUUCGAGUCCCGUACGGAACG [C4A U32A] | 0.876
14 | GUUGCGUUGGCGUUAUGGUAACGCGUCUCUCUCCUAAGGAGAAGACUCCGGGUUCGAGUCCCGUACGGAACG [C4G A14U C30U G48C] | ≤ 0.5
15 | GUUACGUUGGCGUAAUGGUAACGCGUCUCCCUCCCAAGGAGAAGACUCCGGGUUUAAGUCCUGUACGGAACG [C4A U35C G48C C55U G56A C62U] | ≤ 0.5
16 | GUUGCGUUGGCGUUAUGGUAACGCGUCUCCCUCCUAAGGAGAAGACUGCGGGUUCGAGUCCCGUACGGAACG [C4G A14U] | 0.78
17 | GUUGCGUUGGCGUGAUGGUAACGCGUCUCCCUCCUAAGGAGAAGACUGCGGGUUCGAGUCCCGUACGGAACG [C4G A14G] | 0.78
18 | GUUGCGUUGGCGUCAUGGUAACGCGUCUCCCUCCUAAGGAGAAGACUGCGGGUUCGAGUCCCGUACGGAACG [C4G A14C] | 0.568
19 | GUUACGUUGGCGUAAUGGUAACGCGUCUCCCUCCCAAGGAGAAGACUGCGGGUUCGAGUCCCGUACGGAACG [C4A U35C] | 0.834

Row | Variant | yeast fitness
20 | GUUGCGUUGGCGUGAUGGUAACGCGUCUCCCUCCUAUAGAGAAGACUGCGGGUUCGAGUCCCGUACGGAUCG [C4G A14G A37U G38A A70U] | 0.628
21 | GUUGCGUUGGCGUACUGGUAACGCGUCUCCCUCCUAAGGAGAAGACUGCCGGUCCGAGUCCCGUACGGAACG [C4G A15C G50C U54C] | ≤ 0.5
22 | GUUACGUUGGCGUAAUGGUAACGCGUCCCCCUCCUAAGGAGGAGACUGCGGGUUCGAGUCCCGUUCGGCACG [C4A U28C A42G A65U A69C] | ≤ 0.5
23 | GUUGCGUUGGCGUGAUGGUAACGCGUCUCCCUUCUAAGGAGAAGACUGCGGGUUCGAGUCCCGUACGGAACG [C4G A14G C33U] | ≤ 0.5
24 | GUUACGUUGGCGUAAUGGUAACGCGUCCCCCUCCUAAGGAGAAGACUGCGGGUUCAAGUCUCGUACGGAACG [C4A U28C G56A C61U] | ≤ 0.5
25 | GUUGCGUUGGCGUGAUGGUAACGCGUCUCCCUCCUAUAGAGAAGACUGCGGGUUCGAGUCCCCUACGGAACG [C4G A14G A37U G38A G63C] | ≤ 0.5
26 | GUUGCGUUGGCGUGAUGGUAACGCGUCUCCCUCCUAAGGAGAAGACUGCGGGUUCGAGUCCCAUACGGAACG [C4G A14G G63A] | ≤ 0.5
27 | GUUACGUUGGCGUAAUGGUAACGCGUCUCCCCCCUAAGGAGAAGAGUGCGGGUUCGAGUCCCGUACGGAACG [C4A U32C C46G] | 0.599
28 | GUUGCGUUGGCGUCAUGGUAACGCGUCUCCUUCCAAAGGAGAAGACGGCGGGUUCGAGUCCCGUACGGAACG [C4G A14C C31U U35A U47G] | ≤ 0.5
29 | GUUGCGUUGGCGUUAUGGUAACGCGUCUCCCUCCUAAGGAGAAGACUGCGGGUUCGAGUACCGUACGGAACG [C4G A14U C60A] | 0.553
30 | GUUGCGUUGGCGUUAUGGUAACGCGUCUCCCUCCUAAGGAGAAGAUUGCGGGUUCGAGUUCCGUCCGGAACG [C4G A14U C46U C60U A65C] | ≤ 0.5
31 | GUUGCGUUGGCGUGAUGGUAACGCGCCUCCCUCCUGCGGAGAAGACUGCGCGUUCGAGUCCCGUACGGAACG [C4G A14G U26C A36G A37C G51C] | ≤ 0.5
32 | GUUGCGUUGGCGUUAUGGUAACGCGUCUCCUUCCUAAGGGGAAGACUGCGGGUUCGAGUCCCGUACGGAACG [C4G A14U C31U A40G] | ≤ 0.5
33 | GUUACGUUGGCGUAAUGGUAACGCGUCUCCCUCCUAAGGAGAAGACUGCGGGAUCGAGUCCCGUACUGAACG [C4A U53A G67U] | ≤ 0.5
34 | GUUACGUUGGCGUAAUGGUAACGCGUCUCCCCCCUAAGGAGAAGACUGCGGGUUCGAGUCCCGUACGCAACG [C4A U32C G68C] | 0.867
35 | GUUGCGUUGGCGUCAUGGUAACGCGUCUCUCUCCUAAGGUGAAGACUGCGGCUUCGAGUCCCGUACAGAACG [C4G A14C C30U A40U G52C G67A] | ≤ 0.5
36 | GUUGCGUUGGCGUACUGGUAACGCGUCCCCCUCCUAAGGAGAAGACUGCGGGUUGGUGUCCCGUACGGAACG [C4G A15C U28C C55G A57U] | ≤ 0.5
37 | GUUACGUUGGCGUAAUGGUAACGCGUCUCCCUCCCAAGGAGAAGACUGCGGGUUCGAGUCCCGGACGGAACG [C4A U35C U64G] | ≤ 0.5
